Columns and labels:
[1] = molecular target: Adenosylhomocysteinase (Homo sapiens) (UniProt P23526); assay: Inactivation of human recombinant S-adenosyl-L-homocysteine hydrolase NAD+ form expressed in Escherichia coli JM109 at 100 uM
Outline: (§1)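 Enzyme (1 μM), fully reconstituted with NAD+, incubated with 100 μM ribavirin and 50 μM NAD+ in phosphate pH 7.2 at 37 °C; remaining hydrolytic activity (AdoHcy → Ado + Hcy, ADA-coupled, DTNB read at 412 nm, 22 °C) sampled over time; first-order inactivation rate constant.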

Trypanosoma cruzi [2] = assay: Inactivation of Trypanosoma cruzi recombinant S-adenosyl-L-homocysteine hydrolase NAD+ form expressed in Escherichia coli JM109 at 100 uM; outline: as §1
[3] = molecular target: Adenosylhomocysteinase (Homo sapiens) (UniProt P23526); assay: Inactivation of human recombinant S-adenosyl-L-homocysteine hydrolase NAD+ form expressed in Escherichia coli JM109 assessed as increase in fluorescence at 200 uM
Outline: (§2)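 NAD+-reconstituted enzyme (10 μM) incubated with 200 μM ribavirin plus 100 μM NAD+ in 50 mM phosphate pH 7.2, 1 mM EDTA at 37 °C; rise in NADH fluorescence (ex 340/em 450 nm) followed over time and fit to first-order relationship.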

Trypanosoma cruzi [4] = assay: Inactivation of Trypanosoma cruzi recombinant S-adenosyl-L-homocysteine hydrolase NAD+ form expressed in Escherichia coli JM109 assessed as increase in fluorescence at 200 uM; outline: as §2
Trypanosoma cruzi [5] = assay: Inactivation of Trypanosoma cruzi recombinant S-adenosyl-L-homocysteine hydrolase NADH form expressed in Escherichia coli JM109 assessed by measuring fluorescence
[6] = molecular target: Adenosylhomocysteinase (Homo sapiens) (UniProt P23526); assay: Binding to human recombinant S-adenosyl-L-homocysteine hydrolase NADH form expressed in Escherichia coli JM109
Outline: (§3)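 Apo-enzyme reconstituted with 1 mM NADH (pH 8.5, 12 h, 4 °C) and gel-filtration purified; 10 μM enzyme incubated with ribavirin 0-6 mM in 50 mM phosphate pH 7.2, 1 mM EDTA, 37 °C. Quenching of bound NADH fluorescence (ex 340/em 450 nm) fit to hyperbolic saturation model to give dissociation constant KR.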

Trypanosoma cruzi [7] = assay: Binding to Trypanosoma cruzi recombinant S-adenosyl-L-homocysteine hydrolase NADH form expressed in Escherichia coli JM109; outline: as §3
[8] = molecular target: Adenosylhomocysteinase (Homo sapiens) (UniProt P23526); assay: Ratio of kinact for human recombinant S-adenosyl-L-homocysteine hydrolase NAD+ form to KI for human recombinant S-adenosyl-L-homocysteine hydrolase NAD+
Trypanosoma cruzi [9] = assay: Ratio of kinact for Trypanosoma cruzi recombinant S-adenosyl-L-homocysteine hydrolase NAD form to KI for Trypanosoma cruzi recombinant S-adenosyl-L-homocysteine hydrolase NAD form

Sequence of Adenosylhomocysteinase (Homo sapiens) (P23526 2-432 limits assumed): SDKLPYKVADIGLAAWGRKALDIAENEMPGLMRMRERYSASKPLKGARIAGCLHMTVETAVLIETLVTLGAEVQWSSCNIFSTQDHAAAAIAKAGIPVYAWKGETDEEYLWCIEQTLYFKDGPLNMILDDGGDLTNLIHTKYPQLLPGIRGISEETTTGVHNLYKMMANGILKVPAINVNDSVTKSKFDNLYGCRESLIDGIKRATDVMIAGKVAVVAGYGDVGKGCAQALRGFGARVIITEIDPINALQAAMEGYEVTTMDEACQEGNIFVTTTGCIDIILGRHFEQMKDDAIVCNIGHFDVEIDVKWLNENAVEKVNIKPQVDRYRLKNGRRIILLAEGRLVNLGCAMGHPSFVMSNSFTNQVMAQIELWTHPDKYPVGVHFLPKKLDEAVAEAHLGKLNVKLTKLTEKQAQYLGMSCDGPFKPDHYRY

SMILES	Activity [1]	Activity (Trypanosoma cruzi [2])	Fluorescence intensity [3]	Fluorescence intensity (Trypanosoma cruzi [4])	Activity (Trypanosoma cruzi [5])	KR [6]	KR (Trypanosoma cruzi [7])	Ratio [8]	Ratio (Trypanosoma cruzi [9])	Fluorescence intensity (Trypanosoma cruzi [5])
NC(=O)c1ncn([C@@H]2O[C@H](CO)[C@@H](O)[C@H]2O)n1	Dose-dependent effect	Dose-dependent effect	182000	227000	3.13 10^10/M	407 µM	586 µM	0.56 M⁻¹ s⁻¹	3.92 M⁻¹ s⁻¹	–
Nc1ncnc2c1ncn2[C@@H]1C=C[C@@H](O)[C@H]1O	–	–	–	–	–	–	–	–	–	5.4%

From ChEMBL document CHEMBL1137494, “The antiviral drug ribavirin is a selective inhibitor of S-adenosyl-L-homocysteine hydrolase from Trypanosoma cruzi” (Bioorg Med Chem, 2007)
